Experiments:
Phosphodiesterase 3 [1] = molecular target: T1, Phosphodiesterase 3 (Homo sapiens, UniProt Q14432+Q13370); test: Inhibition of phosphodiesterase 3 at 1 uM cAMP; assay type: protein assay
How it was run: (§1)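 Enzyme activity was measured at 1 μM substrate, and the drug concentration giving 50% inhibition was taken as the IC50. IC50 was calculated by linear regression (r = 0.95) as the mean of three determinations, with experimental error about 15%. Values above 200 μM were reported as ns.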

Phosphodiesterase 4 [2] = molecular target: T2, Phosphodiesterase 4 (Homo sapiens, UniProt P27815+Q08499+Q07343+Q08493); test: Inhibition of phosphodiesterase 4 at 1 uM cAMP; assay type: protein assay; how it was run: as §1
[3] = molecular target: T3, cGMP-specific 3',5'-cyclic phosphodiesterase (Homo sapiens, UniProt O76074); test: Inhibition of Phosphodiesterase 5
Phosphodiesterase 4 [4] = molecular target: T2, Phosphodiesterase 4; test: Inhibition of Phosphodiesterase 4; assay type: protein assay
Adenosine receptor A1 = molecular target: T4, Adenosine receptor A1 (Homo sapiens, UniProt P30542); test: Displacement of [3H]CHA from Adenosine A1 receptor
T4 sequence (P30542 whole entry): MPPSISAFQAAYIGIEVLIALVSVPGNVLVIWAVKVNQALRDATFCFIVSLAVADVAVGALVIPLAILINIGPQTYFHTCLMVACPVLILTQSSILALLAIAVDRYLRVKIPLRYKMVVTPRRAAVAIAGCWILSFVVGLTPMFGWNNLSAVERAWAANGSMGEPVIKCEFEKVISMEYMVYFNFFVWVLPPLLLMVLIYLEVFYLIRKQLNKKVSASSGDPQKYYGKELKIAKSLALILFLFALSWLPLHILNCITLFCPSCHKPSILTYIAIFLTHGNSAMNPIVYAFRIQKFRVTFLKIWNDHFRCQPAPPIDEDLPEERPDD

Adenosine A2 receptor = Adenosine A2 receptor (Homo sapiens, UniProt P29275+P29274); test: Displacement of [3H]NECA from Adenosine A2 receptor; assay type: protein assay
[5] = molecular target: GABA-A receptor; anion channel; test: Displacement of [3H]diazepam from rat brain GABA-A benzodiazepine receptor
Phosphodiesterase 3 [6] = molecular target: T1, Phosphodiesterase 3; test: Inhibitory concentration against Phosphodiesterase 3 was tested by linear regression; assay type: protein assay; how it was run: as §1
Phosphodiesterase 1 = Phosphodiesterase 1 (Homo sapiens, UniProt P54750+Q01064+Q14123); test: Inhibition of phosphodiesterase 1; assay type: protein assay; how it was run: as §1
[7] = molecular target: T3, cGMP-specific 3',5'-cyclic phosphodiesterase; test: Inhibition of phosphodiesterase 5; how it was run: as §1

| IC50 (Phosphodiesterase 3 [1]) | IC50 (Phosphodiesterase 4 [2]) | other results | Compound |
| --- | --- | --- | --- |
| 101 µM | 1.8 µM | – | Nc1nc(C(F)(F)F)nc2c1ncn2Cc1ccccc1 |
| 61 µM | 11 µM | – | CN(C)c1nc(C(F)(F)F)nc2c1ncn2Cc1ccccc1 |
| > 200 µM | 160 µM | – | Nc1ncnc2c1ncn2Cc1ccccc1 [9-BENZYL-9H-ADENINE] |
| 339 µM | 4.6 µM | – | CNc1ncnc2c1ncn2Cc1ccccc1.CS(=O)(=O)O |
| > 200 µM | 54 µM | – | CNc1ncnc2c1nc(C)n2Cc1ccccc1F.CS(=O)(=O)O |
| > 200 µM | 53 µM | – | CCCCNc1ncnc2c1ncn2Cc1ccccc1F.Cl |
| – | – | Ki [3]: > 200 µM; Ki (Phosphodiesterase 4 [4]): > 200 µM | CCCCCC[C@@H]([C@@H](C)O)n1cnc2c(N)ncnc21 [EHNA] |
| 250 µM | 0.2 µM | – | CNc1nc(C)nc2c1ncn2Cc1ccccc1F.CS(=O)(=O)O |
| > 200 µM | 0.75 µM | – | CNc1nc(C(F)(F)F)nc2c1ncn2CCc1ccccc1 |
| > 200 µM | 121 µM | – | Cl.Fc1ccccc1Cn1cnc2c(N3CCCCC3)ncnc21 |
| – | 3 µM | IC50 (Adenosine receptor A1): > 100 µM; IC50 (Adenosine A2 receptor): > 100 µM; IC50 [5]: 13 µM; Ki [3]: 6.5 µM; IC50 (Phosphodiesterase 3 [6]): 121 µM; Ki (Phosphodiesterase 4 [4]): 2 µM | CNc1ncnc2c1ncn2Cc1ccccc1F.CS(=O)(=O)O |
| 331 µM | 11 µM | – | CNc1nc(C(F)(F)F)nc2c1ncn2C |
| > 200 µM | 0.5 µM | – | CNc1nc(-c2ccccc2)nc2c1ncn2Cc1ccccc1F.CS(=O)(=O)O |
| 380 µM | 0.04 µM | IC50 (Phosphodiesterase 1): 40 µM; IC50 [7]: 5 µM | CNc1nc(C(F)(F)F)nc2c1ncn2Cc1ccccc1F |

Reference: ChEMBL document CHEMBL1130051, “9-Benzyladenines: potent and selective cAMP phosphodiesterase inhibitors” (J Med Chem, 1997)
